# A selection: hits, their analogues and other compounds. The true share with any hit is near 4.6%.
# NLRP3 yeast inh: NALP3 inhibition in yeast. Yeast reconstituted NLRP3/ASC/caspase-1, beta-gal luminescence, 24 h. inhibition, % at 10 µM. 330,000 compounds, 0.39% hits. AID 2825;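 active = inhibition of 50% or more; inactive = inhibition below 50%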
# PolyA inh: yeast polyadenylation inhibition | S. cerevisiae SKY197-pL101 polyadenylation reporter, beta-gal luminescence; efflux-impaired pdr1/pdr3 knockout yeast; score 100 = 6 SD above DMSO | activity score, % at 12 µM | 300,000 compounds, 0.02% hits | AID 1875;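 active = lowest replicate activity score at least 50, where 100 means six control SD above control mean; inconclusive = lowest score under 50 but half or more replicates reach 50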;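 note: yeast exposed to compound for 9 h at 30 °C; higher score means more reporter readthrough which indicates perturbed polyadenylation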
# DSG3 Ab inh: blocks pemphigus antibody binding to human desmoglein-3 | P32926 | DSG3-coupled beads, scFv-anti-DSG3-GFP binding, flow cytometry; hits give low values | binding (percent of control), % at 10 µM | 310,000 compounds, 0.48% hits;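 active = binding more than 3 SD below its plate's average and above zero; inconclusive = below that plate limit but binding exactly zero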;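 note: hits lower antibody fragment binding to DSG3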
# NALP1 inh: blocks the NALP1 inflammasome reconstituted in yeast; AID 2071; inhibition, % at 10 µM; 280,000 compounds, 0.61% hits; S. cerevisiae NALP1/ASC/caspase-1 growth, X-gal OD620, 72 h; in the data active = inhibition mostly above about 24%, no sharp cut-off; inactive = mostly below about 32%
# ALR inh: blocks human ALR sulfhydryl oxidase activity | P55789 | purified ALR, DTT oxidation, H2O2 HRP-luminol luminescence | inhibition, % (concentration not given with the values) | 290,000 compounds, 3.8% hits | AID 485317;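 active = mean replicate inhibition above about 79%, with every replicate also reaching it, limit read from the data; inconclusive = only one of the two criteria met; inactive = mean below limit and not every replicate reaching it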
# Target sequence (P55789 whole entry, looked up): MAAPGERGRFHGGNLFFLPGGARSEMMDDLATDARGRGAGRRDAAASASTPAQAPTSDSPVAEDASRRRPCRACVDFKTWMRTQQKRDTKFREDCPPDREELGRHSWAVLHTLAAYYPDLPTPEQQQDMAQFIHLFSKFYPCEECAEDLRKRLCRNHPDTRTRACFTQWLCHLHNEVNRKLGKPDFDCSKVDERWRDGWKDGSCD
# Arrestin-AP2 inh: human beta-arrestin and AP2 interaction inhibition; 340,000 compounds, 0.31% hits; inhibition, % at 10 µM; AID 504490; FITC-arrestin peptide / GST-AP2 beads, flow cytometry; AP2 beta2 appendage carries R879A mutation;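 active = inhibition above a set limit, near 3 SD of compounds lacking own fluorescence, cut at about 54% in these data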
#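 System: GST-tagged AP2 beta2-adaptin appendage (R879A) on 4 µm glutathione beads / Reagent: FITC-arrestin peptide, 50 nM / Detection: HyperCyt-sampled flow cytometry, FL1 channel, ex 488/em 535 nm / Timing: 12 min plus 1 h, RT / Buffer or medium: PBS plus Tween 20 (0.05%) and BSA (0.1%)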
# A number is an active result; n = inactive; u = inconclusive; x = no result shown; ! = not active in a repeat.
SMILES,NLRP3 yeast inh,PolyA inh,DSG3 Ab inh,NALP1 inh,ALR inh,Arrestin-AP2 inh
O=C(N/N=C/c1ccc(O)cc1)c1ccc(NC(=O)c2ccccc2Br)cc1,n,n,n,n,79,n
Cn1ccnc1SCC(=O)Nc1ccccc1,n,n,n,n,98.8,n
Cc1cc(-c2n[nH]c(=S)n2/N=C/C(Cl)=C/c2ccccc2)n[nH]1,n,n,n,n,96,n
COc1cccc(CNn2cnnc2)c1O,n,n,n,n,85.0,n
CCOC(=O)C1CCN(Cc2ccc(F)c(F)c2)CC1,n,n,n,n,n,n
Cn1nc(C(C)(C)C)c([N+](=O)[O-])c1C(=O)NC1CCCCC1,n,n,n,n,n,n
CCOc1ccc(N2CC(C(=O)Nc3ccccn3)CC2=O)cc1 (configuration not stated),n,n,n,n,n,n
Nc1nc(CSc2ncn(-c3ccccc3)n2)cs1,n,n,n,n,97.9,n
N#CCC(=O)Nc1ccc(C(=O)OCC(=O)N2CCN(C(=O)c3ccco3)CC2)cc1,n,x,n,x,100,n
COc1cc([N+](=O)[O-])ccc1NC(=O)N1CCCCCC1,n,n,n,n,n,n
Cc1oc2cc3oc(=O)c(CCC(=O)N4C[C@H]5C[C@@H](C4)c4cccc(=O)n4C5)c(C)c3cc2c1C,n,n,n,n,n,n
Cc1ccc(S(=O)(=O)CCC(=O)Nc2ccccc2C)cc1,n,n,n,n,n,n
CC1(C)CC(=O)C2=C(C1)Nc1ccccc1NC2c1ccccn1 (configuration not stated),n,n,n,n,83.0,n
Cc1ccc(S(=O)(=O)N2[C@@H](c3ccc(C(C)C)cc3)C(C(=O)O)=C[C@H]2C(C)(C)C)cc1,n,x,n,x,x,n
COC(=O)c1ccc(C)c(NC(=O)CSc2sc3c(O)cc(=O)[nH]c3c2C#N)c1,n,n,n,n,u,n
Cc1ccc(-n2nc(C)c3c2C(Br)C(C)(C)CC3=O)nc1 (configuration not stated),x,x,n,x,x,n
COc1ccc(NC(=S)Nc2ccc3snnc3c2)cc1,n,n,n,n,97,n
O=C1OC(c2ccccc2)c2ccc3ccccc3c21 (configuration not stated),n,n,n,n,n,n
O=C(Nc1nc2c(s1)CCCC2)c1ccc(N2C(=O)CCC2=O)cc1,n,n,n,n,97,n
Cc1cc(C(=O)CSc2nnc(N)s2)c(C)n1C1CC1,n,n,n,x,97.8,n
CC1(C)CC(=O)C2=C(C1)Nc1ccccc1NC2c1ccc2c(c1)OCO2 (configuration not stated),n,n,n,n,99.5,n
COc1ccccc1Nc1c2ccccc2nc2ccccc12,n,n,n,n,99,n
COc1ccccc1C1Nc2ccccc2NC2=C1C(=O)CC(C)(C)C2 (configuration not stated),n,n,n,n,99,n
CO/N=C/C(=N\Nc1ccc(OC)cc1)C(=O)c1ccc(OC)cc1,n,n,n,n,n,n
O=C1Nc2ccccc2/C1=N/N=C/c1ccc(-c2ccc([N+](=O)[O-])cc2)o1,x,n,72,n,x,n
SMILES,NLRP3 yeast inh,PolyA inh,DSG3 Ab inh,NALP1 inh,ALR inh,Arrestin-AP2 inh
Cc1c(C(=O)N(CCO)Cc2ccccc2)oc2c(F)cccc12,n,n,n,n,n,n
C[C@H]1COC(=O)[C@@H](CC(=O)OC(C)(C)C)C/C=C\C[C@H](CC(=O)NCCO)C(=O)N1,n,x,n,x,n,n
CCOC(=O)C1(C#N)Cc2ccccc2C1,x,x,n,x,x,n
Oc1ccccc1-c1cc(-c2ccccc2Cl)[nH]n1,n,x,n,n,89,n
Cc1cc(OC(=O)C(C)(C)C)c([N+](=O)[O-])c(=O)[nH]1,n,n,n,33.9,n,n
CC(=O)Oc1ccc(-c2cccc(C(=O)N(C)c3ccc(O)cc3)c2)cc1,n,n,n,n,86,n
CCc1ccc(-c2nc(CN3CCC(C(=O)NCc4ccco4)CC3)c(C)o2)cc1,n,n,x,n,n,x
C=CCn1c(SCC(=O)Nc2ccccc2C)nc(O)cc1=O,n,n,n,n,91.8,n
CS(=O)(=O)c1ccc(N)c(SSc2cc(S(C)(=O)=O)ccc2N)c1,n,n,n,x,98.7,n
CCC(C)c1c(O)nc(SCC(=O)Nc2ccccc2)[nH]c1=O (configuration not stated),n,n,n,n,99,n
Cc1ccccc1-c1nc(CS(=O)CC(=O)NCCN2CCOCC2)c(C)o1 (configuration not stated),n,n,n,n,99,n
CCOC(=O)C1=C(c2ccccc2)NC(=O)NC1c1ccc(N(C)C)cc1 (configuration not stated),n,n,x,n,99.0,n
O=C(COC(=O)C1(c2ccc(F)cc2)CCCC1)NCc1ccco1,n,n,n,n,n,n
O=[N+]([O-])c1cc(Cc2ccccc2)cc(C=Nc2ccc(N3CCOCC3)cc2)c1O,x,n,n,n,97,n
CC(=O)Nc1ccc(NC(=O)C(C)Sc2n[nH]c(=O)n2Cc2ccccc2)cc1 (configuration not stated),n,n,x,n,n,n
O=C(Oc1cc2oc(=O)cc(-c3ccccc3)c2cc1Cl)C1CCCCC1,n,n,n,n,98,n
COc1ccc(CNCCCC(=O)Nc2c(Cl)ccc(C)c2Cl)cc1OC,n,n,x,n,n,n
COc1ccc(/C=N/NC(=O)C2COc3ccccc3O2)cc1OC (configuration not stated),n,n,n,n,n,n
CC(C)NC(=O)C(=O)NCc1ccccn1,n,n,n,x,n,n
CCC(C)(C)NC(=O)C(c1ccccc1Cl)N(C(=O)CCC(=O)Nc1cc(C)on1)c1ccc(NC(C)=O)cc1 (configuration not stated),n,n,x,n,n,n
CCOc1ccccc1C(=O)Nc1cc(=O)n(C)c(=O)n1C,n,n,n,n,n,n
Nc1ccc(NC(=O)CCN2CCOCC2)cc1,n,n,n,n,93.2,n
CCn1cc(C(=O)Nc2ccccc2C(=O)OC)cn1,n,n,n,x,n,n
Cc1cccc(NC(=O)CN(c2ccc(F)cc2)S(C)(=O)=O)c1,n,n,n,n,n,n
CCOC(=O)C1(Cc2ccccc2C#N)CCCCC1=O (configuration not stated),x,x,n,x,x,n
SMILES,NLRP3 yeast inh,PolyA inh,DSG3 Ab inh,NALP1 inh,ALR inh,Arrestin-AP2 inh
CC(=O)N1C[C@H]2CON(C)[C@H]2C[C@H]1c1cccc(-c2ccc(C#N)cc2)c1,x,x,n,x,x,x
Cc1cccc(OCC(=O)N/N=C/c2ccc(N(C)C)cc2)c1,n,n,n,n,98,n
O=C(O)CCN1C(=O)c2ccccc2Sc2ncccc21,n,n,n,n,n,n
CC1(C)Nc2ccc(O)cc2-c2c1ssc2=S,n,n,n,n,99.0,n
Cc1onc(-c2ccccc2Cl)c1C(=O)N1CCN(c2nc3ccccc3s2)CC1,n,n,n,34,n,n
CCN(CC)S(=O)(=O)c1ccc(S(=O)(=O)N(CC(=O)Nc2ccccc2)CC2CCCO2)cc1 (configuration not stated),n,n,n,x,98,n

# Compound activity deposited in PubChem by several laboratories.
